Experiment [1] deals with Candida albicans. As to the kind of experiment: Antifungal activity against Candida albicans ATCC 10231 after 48 hrs by CLSI M27-A2 method. The format is functional. Particulars: ATCC 10231, 48 h. In a few lines:
(§1)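 Broth microdilution per CLSI M27-A2 in RPMI-1640, with twofold dilutions giving final 250–0.98 µg/mL. The inoculum was modified to 1–5 × 10⁴ CFU/mL instead of 1–5 × 10³, with ketoconazole and amphotericin B as positive controls. MIC was the lowest concentration giving total growth inhibition, read visually. Strains were grown on Sabouraud-chloramphenicol agar for 24 h at 37 °C.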

The subject of experiment [2] is Candida albicans. As to the kind of experiment: Antifungal activity against Candida albicans C 125-2000 after 48 hrs by CLSI M27-A2 method. The format is functional. In outline: as §1
Experiment [3] has as its system Candida albicans. Nature of the experiment: Antifungal activity against Candida albicans C 126-2000 after 48 hrs by CLSI M27-A2 method. The format is functional. In outline:
as §1

Experiment [4] relates to Candida albicans. Nature of the experiment: Antifungal activity against Candida albicans C 127-2000 after 48 hrs by CLSI M27-A2 method. In kind it is functional. In a few lines: as §1
For experiment [5], the system named is Candida albicans. As to the kind of experiment: Antifungal activity against Candida albicans C 128-2000 after 48 hrs by CLSI M27-A2 method. In kind it is functional. In outline: as §1
In experiment [6] the test system is Candida albicans. Nature of the experiment: Antifungal activity against Candida albicans C 129-2000 after 48 hrs by CLSI M27-A2 method. In kind it is functional. In a few lines: as §1
The subject of experiment [7] is Candida albicans. Nature of the experiment: Antifungal activity against Candida albicans C 130-2000 after 48 hrs by CLSI M27-A2 method. In kind it is functional. In outline:
as §1

The next experiment deals with Nakaseomyces glabratus. As to the kind of experiment: Antifungal activity against Candida glabrata C 115-2000 after 48 hrs by CLSI M27-A2 method. The format is functional. In outline: as §1
The subject of another experiment is Candida parapsilosis. Nature of the experiment: Antifungal activity against Candida parapsilosis C 124-2000 after 48 hrs by CLSI M27-A2 method. As to conditions: Lodderomyces parapsilosis. The format is functional. In a few lines: as §1
The test system of another experiment is Clavispora lusitaniae. As to the kind of experiment: Antifungal activity against Candida lusitaniae C 131-2000 after 48 hrs by CLSI M27-A2 method. The format is functional. In outline: as §1
The next experiment deals with Torulaspora delbrueckii. Nature of the experiment: Antifungal activity against Candida coliculosa C 122-2000 after 48 hrs by CLSI M27-A2 method. The format is functional. In outline: as §1
The subject of the next experiment is Pichia kudriavzevii. Nature of the experiment: Antifungal activity against Candida krusei C 117-2000 after 48 hrs by CLSI M27-A2 method. The format is functional. In outline: as §1
In the next experiment the test system is Kluyveromyces marxianus. As to the kind of experiment: Antifungal activity against Candida kefyr C 123-2000 after 48 hrs by CLSI M27-A2 method. In kind it is functional. In a few lines:
as §1

Another experiment concerns Candida tropicalis. Nature of the experiment: Antifungal activity against Candida tropicalis C 137-1997 after 48 hrs by CLSI M27-A2 method. The format is functional. In outline: as §1
The subject of experiment [8] is Candida albicans. Nature of the experiment: Antifungal activity against Candida albicans ATCC 10231 within 90 mins by time-to-kill study. In kind it is functional, organism-based. In outline:
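C. albicans ATCC 10231 (2–2.5 × 10⁴ CFU/mL) in 5 mL RPMI-1640 was exposed to 1× MFC of compound at 37 °C with agitation. 10 µL samples taken at 0, 30, 60, 90 and 120 min, and at 4, 8, 12 and 24 h, were plated on drug-free SDA and colonies counted after 24–48 h at 37 °C. Run in duplicate.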

Experiment [9] concerns Candida albicans. Nature of the experiment: Antifungal activity against Candida albicans ATCC 10231 after 24 hrs by CLSI M27-A2 method. In kind it is functional. As to conditions: ATCC 10231, 24 h. In a few lines:
as §1

The test system of experiment [10] is Candida albicans. Nature of the experiment: Antifungal activity against Candida albicans ATCC 10231 pre-incubated for 1 day analysed after 24 hrs by CLSI M27-A2 method. The format is functional. In a few lines:
(§2)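 Twofold maleimide dilutions (1000–0.98 µg/mL) in complete M27-A2 medium without inoculum were held at 37 °C, with one plate row filled on each of 7 consecutive days to give 0–7 days of pre-incubation. All wells were then inoculated with C. albicans ATCC 10231 at 1–5 × 10⁴ CFU/mL and incubated for 24 h at 37 °C. MIC was read per row, in duplicate.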

Experiment [11] relates to Candida albicans. As to the kind of experiment: Antifungal activity against Candida albicans ATCC 10231 pre-incubated for 2 days analysed after 24 hrs by CLSI M27-A2 method. In kind it is functional. In outline:
as §2

Experiment [12] has as its system Candida albicans. Nature of the experiment: Antifungal activity against Candida albicans ATCC 10231 pre-incubated for 3 days analysed after 24 hrs by CLSI M27-A2 method. In kind it is functional. In outline: as §2
In experiment [13] the test system is Candida albicans. As to the kind of experiment: Antifungal activity against Candida albicans ATCC 10231 pre-incubated for 4 days analysed after 24 hrs by CLSI M27-A2 method. In kind it is functional. In a few lines: as §2
Experiment [14] concerns Candida albicans. Nature of the experiment: Antifungal activity against Candida albicans ATCC 10231 pre-incubated for 5 days analysed after 24 hrs by CLSI M27-A2 method. The format is functional. In a few lines: as §2
Experiment [15] deals with Candida albicans. As to the kind of experiment: Antifungal activity against Candida albicans ATCC 10231 pre-incubated for 6 days analysed after 24 hrs by CLSI M27-A2 method. The format is functional. In outline:
as §2

For experiment [16], the system named is Candida albicans. Nature of the experiment: Antifungal activity against Candida albicans ATCC 10231 preincubated for 7 days analysed after 24 hrs by CLSI M27-A2 method. The format is functional. In outline:
as §2

In brackets after ≈: the same amount, converted by molar mass. Activity calls are given as the source filed them. The rule behind the calls is not given here.

For orientation: MIC means the least concentration at which growth counts as inhibited. Higher therefore signals weaker potency. What is called MFC is the lowest tested concentration that kills the fungus rather than only halting it. A low value points to more potent killing.

As to `O=C(O)/C=C\C(=O)NCCCCc1ccccc1`, the minimum inhibitory concentration (MIC) in the experiment on Candida albicans [1], against Candida albicans [2], in the experiment with Candida albicans [3], in the experiment with Candida albicans [4], against Candida albicans [5] and against Candida albicans [6] was more than 250 µg/mL each time. The MIC with Candida albicans [7], with Nakaseomyces glabratus, in the experiment with Candida parapsilosis, with Clavispora lusitaniae, in the experiment with Torulaspora delbrueckii and in the experiment with Pichia kudriavzevii was more than 250 µg/mL throughout. In addition, the MIC against Kluyveromyces marxianus and against Candida tropicalis was more than 250 µg/mL each time.

In the case of `O=C1C=CC(=O)N1CCCc1ccccc1`, the MFC in the experiment with Candida albicans [1] is 7.8 µg/mL (≈ 36.2 µM); against Candida albicans [2] it was 1.95 µg/mL (≈ 9.06 µM); with Candida albicans [3], 1.95 µg/mL (≈ 9.06 µM); against Candida albicans [4], 3.9 µg/mL (≈ 18.1 µM); with Candida albicans [5], 7.81 µg/mL (≈ 36.3 µM); in the experiment on Candida albicans [6], 3.9 µg/mL (≈ 18.1 µM). Also, the MFC with Candida albicans [7] was 1.95 µg/mL (≈ 9.06 µM); with Nakaseomyces glabratus, 3.9 µg/mL (≈ 18.1 µM); in the experiment on Candida parapsilosis, 3.9 µg/mL (≈ 18.1 µM); in the experiment with Clavispora lusitaniae, 7.8 µg/mL (≈ 36.2 µM); in the experiment on Torulaspora delbrueckii, 32.2 µg/mL (≈ 150 µM); with Pichia kudriavzevii, 7.8 µg/mL (≈ 36.2 µM). The MFC in the experiment with Kluyveromyces marxianus stood at 7.81 µg/mL (≈ 36.3 µM); in the experiment with Candida tropicalis it was 32.2 µg/mL (≈ 150 µM). Besides, the MIC in the experiment with Candida albicans [1] amounted to 3.9 µg/mL (≈ 18.1 µM); with Candida albicans [2], 0.97 µg/mL (≈ 4.51 µM); against Candida albicans [3], 0.97 µg/mL (≈ 4.51 µM); against Candida albicans [4] it was 1.95 µg/mL (≈ 9.06 µM); with Candida albicans [5] it was 3.9 µg/mL (≈ 18.1 µM); in the experiment with Candida albicans [6], 1.95 µg/mL (≈ 9.06 µM). Also, the MIC against Candida albicans [7] was 0.97 µg/mL (≈ 4.51 µM); with Nakaseomyces glabratus, 1.95 µg/mL (≈ 9.06 µM); against Candida parapsilosis, 3.9 µg/mL (≈ 18.1 µM); against Clavispora lusitaniae it was 1.95 µg/mL (≈ 9.06 µM); in the experiment on Torulaspora delbrueckii, 3.9 µg/mL (≈ 18.1 µM); against Pichia kudriavzevii, 3.9 µg/mL (≈ 18.1 µM). Further, the MIC stood at 15.8 µg/mL (≈ 73.2 µM) against Kluyveromyces marxianus; 15.8 µg/mL (≈ 73.2 µM) in the experiment with Candida tropicalis; 3.9 µg/mL (≈ 18.1 µM) against Candida albicans [9]; 3.9 µg/mL (≈ 18.1 µM) in the experiment with Candida albicans [10]; 3.9 µg/mL (≈ 18.1 µM) in the experiment with Candida albicans [11]; 15.8 µg/mL (≈ 73.2 µM) in the experiment with Candida albicans [12]. Further, the minimum inhibitory concentration (MIC) in the experiment on Candida albicans [13] was found to be 15.8 µg/mL (≈ 73.2 µM); against Candida albicans [14], 62.5 µg/mL (≈ 290 µM); against Candida albicans [15], 125 µg/mL (≈ 581 µM); with Candida albicans [16], 1000 µg/mL (≈ 4650 µM). In the experiment with Candida albicans [8], the result was Active.

For the compound `C[C@@H]1[C@H](O)[C@@H](C)/C=C/C=C/C=C/C=C/C=C/C=C/C=C/[C@H](O[C@@H]2O[C@H](C)[C@@H](O)[C@H](N)[C@@H]2O)C[C@@H]2O[C@](O)(C[C@@H](O)C[C@@H](O)[C@H](O)CC[C@@H](O)C[C@@H](O)CC(=O)O[C@H]1C)C[C@H](O)[C@H]2C(=O)O` [AMPHOTERICIN B], the MIC is 1 µg/mL (≈ 1.08 µM) against Candida albicans [1]; 0.78 µg/mL (≈ 0.844 µM) in the experiment with Candida albicans [2]; 1.56 µg/mL (≈ 1.69 µM) against Candida albicans [3]; 0.78 µg/mL (≈ 0.844 µM) against Candida albicans [4]; 1.56 µg/mL (≈ 1.69 µM) against Candida albicans [5]; 0.78 µg/mL (≈ 0.844 µM) with Candida albicans [6]. For the same compound, the MIC with Candida albicans [7] is 0.39 µg/mL (≈ 0.422 µM); in the experiment with Nakaseomyces glabratus, 0.39 µg/mL (≈ 0.422 µM); against Candida parapsilosis, 0.78 µg/mL (≈ 0.844 µM); in the experiment with Clavispora lusitaniae it was 0.39 µg/mL (≈ 0.422 µM); in the experiment with Torulaspora delbrueckii it was 0.39 µg/mL (≈ 0.422 µM); against Pichia kudriavzevii, 0.39 µg/mL (≈ 0.422 µM). Further, the MIC in the experiment with Kluyveromyces marxianus is 0.78 µg/mL (≈ 0.844 µM); in the experiment on Candida tropicalis, 0.12 µg/mL (≈ 0.13 µM).

Take `O=C(O)/C=C\C(=O)Nc1ccccc1`: the minimal inhibitory concentration (MIC) against Candida albicans [1], in the experiment with Candida albicans [2], against Candida albicans [3], in the experiment on Candida albicans [4], in the experiment with Candida albicans [5] and with Candida albicans [6] was more than 250 µg/mL each time. Moreover, the minimum inhibitory concentration (MIC) against Candida albicans [7], in the experiment on Nakaseomyces glabratus, against Candida parapsilosis, in the experiment on Clavispora lusitaniae, against Torulaspora delbrueckii and with Pichia kudriavzevii was more than 250 µg/mL throughout. Also, the MIC in the experiment on Kluyveromyces marxianus and with Candida tropicalis was more than 250 µg/mL in each case.

Turning to `O=C(O)/C=C\C(=O)NCc1ccccc1`, the MIC in the experiment on Candida albicans [1], against Candida albicans [2], against Candida albicans [3], against Candida albicans [4], against Candida albicans [5] and against Candida albicans [6] was more than 250 µg/mL each time. In addition, the MIC with Candida albicans [7], in the experiment with Nakaseomyces glabratus, against Candida parapsilosis, in the experiment on Clavispora lusitaniae, with Torulaspora delbrueckii and against Pichia kudriavzevii was more than 250 µg/mL each time. The MIC in the experiment on Kluyveromyces marxianus and against Candida tropicalis was more than 250 µg/mL each time.

For the origin of these results see ChEMBL document CHEMBL1143889, “N-Phenyl and N-phenylalkyl-maleimides acting against Candida spp.: time-to-kill, stability, interaction with maleamic acids” (2008).
